Where a name gives a salt, the structure may show the parent alone. Read-outs that look alike come from different tables or passages of the source. Each block holds one compound with its values, some of them ahead of it.
Tests used:
[1] = cited from earlier work; for oral bioavailability: purified constituents of TCMs
[2] = system: Caco-2 cells; assay: Uptake of BBR in Caco-2 cells with endocytosis inhibitors; assay type: cell-based, human; conditions: Nnps containing 10 μg/mL BBR, 4 h, indomethacin 100 μg/mL, chlorpromazine 10 μg/mL, cytochalasin D 5 μM
[3] = Solubility of BBR in supersaturated aqueous solutions; assay type: physicochemical; conditions: water, thermodynamic from solid
Summary of the method: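 Supersaturated aqueous preparations, each at 10 mg/mL BBR, were sonicated 1 h and centrifuged at 16,000 rpm for 10 min. BBR in the supernatant was quantified by LC-MS. n = 6.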

[4] = assay type: physicochemical
Summary of the method: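 Test material containing 10 mg BBR was enclosed in a blank capsule and run in a rotating-basket tester at 50 rpm and 37 ± 0.5°C. Medium was 900 mL HCl buffer (2.0 g NaCl, pH 1.2; sampled 5–90 min) or 0.2 M sodium phosphate (pH 6.8; sampled 2.5 min–6 h). Samples were 0.22-μm filtered and centrifuged, then BBR was quantified by LC-MS. n = 6.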

[5] = Transportation of BBR across MDCK-MDR1 cell monolayer; assay type: in vitro ADME, canine; conditions: dog
Summary of the method: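 MDCK-MDR1 cells were grown in DMEM/10% FBS/15 mM HEPES and seeded on polycarbonate Transwells (2×10^5 cells/mL) until TEER exceeded 500 Ω·cm2. Cells were equilibrated 20 min in HBSS (pH 7.2). BBR (final 10 μg/mL) was added apical or basolateral, and both sides were sampled after 2 or 4 h for LC-MS/MS. Papp = ΔQ/(Δt·A·C0), with A 0.33 cm2.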

[6] = Metabolism stability of BBR in intestinal S9; assay type: in vitro ADME; conditions: mouse, intestinal S9, pH 7.4
Summary of the method: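 Mouse intestinal S9 (2 mg/mL) plus test material (BBR final 10 μg/mL) in 50 mM Tris-HCl pH 7.4 was preincubated 5 min at 37°C, then started with NADPH (1 mg/mL). After 0.5 or 1 h, reactions were stopped with equal-volume chilled methanol containing carbamazepine internal standard and centrifuged. Residual BBR and demethylberberine were measured by LC-MS/MS.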

SMILES: CC1(C)[C@@H](O[C@H]2O[C@H](C(=O)O)[C@@H](O)[C@H](O)[C@H]2O[C@@H]2O[C@H](C(=O)O)[C@@H](O)[C@H](O)[C@H]2O)CC[C@]2(C)[C@H]3C(=O)C=C4[C@@H]5C[C@@](C)(C(=O)O)CC[C@]5(C)CC[C@@]4(C)[C@]3(C)CC[C@@H]12 [glycyrrhizin]
- oral bioavailability [1]: less than 5%

SMILES: CC(C)=CCC[C@](C)(O[C@@H]1O[C@H](CO[C@@H]2OC[C@H](O)[C@H](O)[C@H]2O)[C@@H](O)[C@H](O)[C@H]1O)[C@H]1CC[C@]2(C)[C@@H]1[C@H](O)C[C@@H]1[C@@]3(C)CC[C@H](O[C@@H]4O[C@H](CO)[C@@H](O)[C@H](O)[C@H]4O[C@@H]4O[C@H](CO)[C@@H](O)[C@H](O)[C@H]4O)C(C)(C)[C@@H]3CC[C@]12C [Rb2, ginsenoside Rb2]
- oral bioavailability [1]: less than 5%

SMILES: COc1ccc2c(c1)c(CC(=O)O)c(C)n2C(=O)c1ccc(Cl)cc1 [Indomethacin, indomethacin]
- effect of endocytosis inhibitor on uptake of BBR carried by the Nnps [2]: significantly reduced

SMILES: CC(C)(O)[C@@H]1CC[C@](C)([C@H]2[C@@H](O)C[C@@]3(C)[C@@H]4C[C@H](O[C@@H]5O[C@H](CO)[C@@H](O)[C@H](O)[C@H]5O)[C@H]5C(C)(C)[C@@H](O[C@@H]6OC[C@@H](O)[C@H](O)[C@H]6O)CC[C@@]56C[C@@]46CC[C@]23C)O1 [astragaloside IV]
- oral bioavailability [1]: less than 5%

SMILES: Cc1coc2c1C(=O)C(=O)c1c-2ccc2c1CCCC2(C)C [tanshinone IIA]
- oral bioavailability [1]: less than 5%

SMILES: C=C1[C@@H](C)[C@H]2[C@H](Cc3ccccc3)NC(=O)[C@]23[C@H](OC(C)=O)/C=C/[C@@](C)(O)C(=O)[C@@H](C)C/C=C/[C@H]3[C@@H]1O [cytochalasin D]
- effect of endocytosis inhibitor on uptake of BBR carried by the Nnps [2]: promoted the uptake

SMILES: CC(C)=CCC[C@](C)(O[C@@H]1O[C@H](CO[C@@H]2OC[C@@H](O)[C@H](O)[C@H]2O)[C@@H](O)[C@H](O)[C@H]1O)[C@H]1CC[C@]2(C)[C@@H]1[C@H](O)C[C@@H]1[C@@]3(C)CC[C@H](O[C@@H]4O[C@H](CO)[C@@H](O)[C@H](O)[C@H]4O[C@@H]4O[C@H](CO)[C@@H](O)[C@H](O)[C@H]4O)C(C)(C)[C@@H]3CC[C@]12C [Rb3, ginsenoside Rb3]
- oral bioavailability [1]: less than 5%

SMILES: CN(C)CCCN1c2ccccc2Sc2ccc(Cl)cc21 [Chlorpromazine, chlorpromazine]
- effect of endocytosis inhibitor on uptake of BBR carried by the Nnps [2]: promoted the uptake

SMILES: COc1cc(/C=C/C(=O)CC(=O)/C=C/c2ccc(O)c(OC)c2)ccc1O [curcumin]
- oral bioavailability [1]: less than 5%

- solubility at 1 h [3]: ~3700 µg/mL
- dissolution rate of BBR ([4]; artificial gastric juice (pH 1.2), 15 min): 7.5%
- dissolution rate of BBR ([4]; artificial gastric juice (pH 1.2), end point): 35.3%
- dissolution rate of BBR ([4]; artificial intestinal juice (pH 6.8), 15 min): 1.8%
- dissolution rate of BBR ([4]; artificial intestinal juice (pH 6.8), end point 6 h): 60.9%
- Papp at 10 μg/mL [5]: < 1 ×10⁻⁶ cm/s
- half-life at 10 μg/mL [6]: 149 min
SMILES: COc1ccc2cc3[n+](cc2c1OC)CCc1cc2c(cc1-3)OCO2 [BBR, berberine hydrochloride]
- bioavailability of oral BBR ([1]; oral): 0.36%
- fraction of BBR excreted directly with feces after oral administration ([1]; oral): approximately 56%
- intestinal elimination of the oral dose ([1]; oral): 43.5%
- oral bioavailability [1]: less than 5%

SMILES: O=C(O)[C@H]1O[C@@H](Oc2cc3oc(-c4ccccc4)cc(=O)c3c(O)c2O)[C@H](O)[C@@H](O)[C@@H]1O [baicalin]
- oral bioavailability [1]: less than 5%

SMILES: CC(C)=CCC[C@](C)(O[C@@H]1O[C@H](CO[C@@H]2O[C@H](CO)[C@@H](O)[C@H](O)[C@H]2O)[C@@H](O)[C@H](O)[C@H]1O)[C@H]1CC[C@]2(C)[C@@H]1[C@H](O)C[C@@H]1[C@@]3(C)CC[C@H](O[C@@H]4O[C@H](CO)[C@@H](O)[C@H](O)[C@H]4O[C@@H]4O[C@H](CO)[C@@H](O)[C@H](O)[C@H]4O)C(C)(C)[C@@H]3CC[C@]12C [ginsenoside Rb1]
- oral bioavailability [1]: less than 5%
